Measurements as given in ChEMBL document CHEMBL4823251, “Structure-Based Exploration of Selectivity for ATM Inhibitors in Huntington's Disease” (J Med Chem, 2021).
pIC50, pKd, pKi: −log10 of the molar value. ≈ marks a conversion by molar mass, not a printed value.

Tests used:
[1] = target: T1, Serine-protein kinase ATM (Homo sapiens, UniProt Q13315); assay: Inhibition of full length recombinant FLAG-tagged human ATM assessed as decrease in p53 S15 phosphorylation using full length myc-tagged p53 as substrate incubated for 30 mins in presence of ATP by ELISA
T1 sequence (Q13315 whole entry): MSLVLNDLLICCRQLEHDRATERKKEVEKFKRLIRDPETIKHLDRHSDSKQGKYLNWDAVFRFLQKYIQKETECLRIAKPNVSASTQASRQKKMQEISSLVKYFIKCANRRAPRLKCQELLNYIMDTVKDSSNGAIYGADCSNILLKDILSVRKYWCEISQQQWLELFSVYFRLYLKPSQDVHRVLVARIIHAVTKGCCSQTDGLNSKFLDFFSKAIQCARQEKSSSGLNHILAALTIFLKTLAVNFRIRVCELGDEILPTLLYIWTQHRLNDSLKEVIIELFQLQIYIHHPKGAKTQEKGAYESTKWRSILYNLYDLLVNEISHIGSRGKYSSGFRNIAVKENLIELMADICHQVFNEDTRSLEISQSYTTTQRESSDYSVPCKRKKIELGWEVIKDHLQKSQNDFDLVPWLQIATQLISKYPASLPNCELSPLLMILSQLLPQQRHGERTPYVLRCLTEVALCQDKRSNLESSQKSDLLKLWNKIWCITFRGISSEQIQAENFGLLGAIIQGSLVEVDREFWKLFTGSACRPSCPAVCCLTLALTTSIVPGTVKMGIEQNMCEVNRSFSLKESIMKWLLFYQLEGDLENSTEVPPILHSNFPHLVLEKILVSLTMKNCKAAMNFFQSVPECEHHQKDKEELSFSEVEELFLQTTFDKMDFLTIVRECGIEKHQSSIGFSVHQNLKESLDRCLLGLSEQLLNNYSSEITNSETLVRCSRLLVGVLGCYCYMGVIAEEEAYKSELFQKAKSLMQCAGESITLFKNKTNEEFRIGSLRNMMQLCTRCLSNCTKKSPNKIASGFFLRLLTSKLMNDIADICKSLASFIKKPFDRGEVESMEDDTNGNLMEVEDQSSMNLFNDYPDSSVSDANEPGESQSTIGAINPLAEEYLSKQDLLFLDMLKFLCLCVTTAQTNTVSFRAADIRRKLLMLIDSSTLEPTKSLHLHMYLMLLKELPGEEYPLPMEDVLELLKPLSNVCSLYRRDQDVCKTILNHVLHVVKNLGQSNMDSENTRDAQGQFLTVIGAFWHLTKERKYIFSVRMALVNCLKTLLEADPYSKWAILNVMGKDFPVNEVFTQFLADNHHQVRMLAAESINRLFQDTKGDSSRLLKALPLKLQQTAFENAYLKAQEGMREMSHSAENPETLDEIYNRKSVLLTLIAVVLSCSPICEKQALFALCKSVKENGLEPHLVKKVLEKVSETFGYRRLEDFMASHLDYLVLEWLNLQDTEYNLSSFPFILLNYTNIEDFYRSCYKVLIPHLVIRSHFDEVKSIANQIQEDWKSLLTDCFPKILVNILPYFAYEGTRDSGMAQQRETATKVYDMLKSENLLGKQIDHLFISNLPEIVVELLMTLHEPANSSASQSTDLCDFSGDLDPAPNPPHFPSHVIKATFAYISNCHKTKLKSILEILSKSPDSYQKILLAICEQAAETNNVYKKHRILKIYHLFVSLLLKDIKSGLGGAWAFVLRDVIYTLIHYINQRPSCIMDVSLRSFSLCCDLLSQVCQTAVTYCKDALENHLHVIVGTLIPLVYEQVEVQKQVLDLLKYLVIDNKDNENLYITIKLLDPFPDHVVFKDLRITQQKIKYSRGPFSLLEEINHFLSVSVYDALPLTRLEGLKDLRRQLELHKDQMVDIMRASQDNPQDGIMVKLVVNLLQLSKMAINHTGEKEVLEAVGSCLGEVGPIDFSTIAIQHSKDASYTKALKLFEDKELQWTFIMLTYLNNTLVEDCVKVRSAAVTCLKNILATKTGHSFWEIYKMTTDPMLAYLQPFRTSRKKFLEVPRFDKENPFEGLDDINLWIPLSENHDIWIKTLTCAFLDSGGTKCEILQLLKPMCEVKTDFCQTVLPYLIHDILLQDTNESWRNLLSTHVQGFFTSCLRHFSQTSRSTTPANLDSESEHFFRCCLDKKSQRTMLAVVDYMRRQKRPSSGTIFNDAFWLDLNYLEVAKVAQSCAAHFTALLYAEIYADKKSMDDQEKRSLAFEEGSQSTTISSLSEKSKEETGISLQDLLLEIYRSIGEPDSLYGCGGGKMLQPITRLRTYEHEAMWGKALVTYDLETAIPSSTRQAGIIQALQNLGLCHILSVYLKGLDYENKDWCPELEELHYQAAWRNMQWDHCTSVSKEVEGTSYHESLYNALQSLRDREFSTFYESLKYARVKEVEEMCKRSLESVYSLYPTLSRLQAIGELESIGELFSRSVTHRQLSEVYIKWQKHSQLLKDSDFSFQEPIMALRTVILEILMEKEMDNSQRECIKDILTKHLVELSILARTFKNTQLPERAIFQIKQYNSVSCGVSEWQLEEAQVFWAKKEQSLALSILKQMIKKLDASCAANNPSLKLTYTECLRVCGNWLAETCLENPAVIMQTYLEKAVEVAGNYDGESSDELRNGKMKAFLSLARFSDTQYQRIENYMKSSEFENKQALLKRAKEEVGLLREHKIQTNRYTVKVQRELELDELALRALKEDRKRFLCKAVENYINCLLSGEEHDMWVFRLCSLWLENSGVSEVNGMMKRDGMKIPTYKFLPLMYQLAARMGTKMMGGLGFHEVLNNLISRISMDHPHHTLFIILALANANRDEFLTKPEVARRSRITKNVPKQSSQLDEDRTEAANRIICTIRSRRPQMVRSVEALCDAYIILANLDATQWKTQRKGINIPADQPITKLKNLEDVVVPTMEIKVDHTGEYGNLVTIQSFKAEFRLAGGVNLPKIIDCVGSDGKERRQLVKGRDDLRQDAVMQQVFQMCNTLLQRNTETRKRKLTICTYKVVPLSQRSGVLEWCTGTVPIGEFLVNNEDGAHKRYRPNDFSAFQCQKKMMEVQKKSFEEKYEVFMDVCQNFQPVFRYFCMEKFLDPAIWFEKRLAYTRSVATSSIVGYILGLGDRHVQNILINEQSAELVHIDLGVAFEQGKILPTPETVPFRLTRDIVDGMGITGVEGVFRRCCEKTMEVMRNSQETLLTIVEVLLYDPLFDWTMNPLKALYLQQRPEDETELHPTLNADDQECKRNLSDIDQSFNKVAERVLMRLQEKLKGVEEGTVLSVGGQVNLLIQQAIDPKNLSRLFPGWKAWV
Outline: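 Buffer was 25 mM HEPES pH 7.5 with MgCl₂, MnCl₂, Brij-35, glycerol, BSA and DTT (0.1% DMSO); reaction ran 30 min at 20 °C and was stopped with 70 mM EDTA. Product captured on anti-myc-coated plates and detected with anti-p53 pS15, HRP secondary and TMB, absorbance at 450 nm.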

[2] = target: T1, Serine-protein kinase ATM; assay: Inhibition of ATM in human U2OS cells assessed as reduction in etoposide-stimulated KAP1 phosphorylation incubated for 60 mins by immunoreactivity assay; type: cell-based
Outline: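 U2OS cells plated overnight at 6k cells/well (37 °C, 5% CO₂), then treated with compound titrations (0.3% DMSO) plus 100 μM etoposide for 60 min. Cells fixed in cold methanol and stained for phospho-KAP1 and total KAP1 using IRDye secondaries on a LI-COR Odyssey. IC50 is the mean of at least two experiments.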

[3] = target: T2, Phosphatidylinositol 3-kinase catalytic subunit type 3 (Homo sapiens, UniProt Q8NEB9); assay: Inhibition of full length recombinant GST-tagged human VPS34 expressed in baculovirus expression system using PI/PS as substrate incubated for 60 mins in presence of ATP at Km concentration by luminescence assay
T2 sequence (Q8NEB9 whole entry): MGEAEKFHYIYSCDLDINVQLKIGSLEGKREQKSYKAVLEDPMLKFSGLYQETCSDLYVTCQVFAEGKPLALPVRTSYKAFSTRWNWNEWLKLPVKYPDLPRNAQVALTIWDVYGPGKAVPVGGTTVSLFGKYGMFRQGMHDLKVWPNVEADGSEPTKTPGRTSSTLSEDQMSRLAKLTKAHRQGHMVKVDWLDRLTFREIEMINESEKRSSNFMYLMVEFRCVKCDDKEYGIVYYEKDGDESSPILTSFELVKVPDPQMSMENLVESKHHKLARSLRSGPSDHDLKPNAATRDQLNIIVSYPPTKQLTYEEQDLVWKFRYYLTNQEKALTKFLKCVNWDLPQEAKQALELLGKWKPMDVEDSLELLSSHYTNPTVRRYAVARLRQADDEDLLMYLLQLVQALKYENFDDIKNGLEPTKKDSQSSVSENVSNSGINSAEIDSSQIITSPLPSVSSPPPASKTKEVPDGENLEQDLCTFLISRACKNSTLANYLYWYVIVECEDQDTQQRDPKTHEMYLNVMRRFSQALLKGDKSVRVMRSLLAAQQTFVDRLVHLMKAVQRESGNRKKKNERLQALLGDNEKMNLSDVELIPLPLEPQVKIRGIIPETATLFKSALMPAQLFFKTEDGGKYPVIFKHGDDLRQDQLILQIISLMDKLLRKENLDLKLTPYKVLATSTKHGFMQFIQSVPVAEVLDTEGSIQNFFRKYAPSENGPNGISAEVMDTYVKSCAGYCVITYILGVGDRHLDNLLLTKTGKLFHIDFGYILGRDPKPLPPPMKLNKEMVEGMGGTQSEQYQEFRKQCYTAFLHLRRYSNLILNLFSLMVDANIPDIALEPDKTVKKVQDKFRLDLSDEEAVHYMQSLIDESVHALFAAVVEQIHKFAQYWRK

Homo sapiens [4] = species: Homo sapiens; assay: Selectivity ratio of Ki for full length recombinant GST-tagged VPS34 expressed in baculovirus expression system using PI/PS as substrate incubated for 60 mins in presence of ATP at Km concentration by luminescence assay to Ki for full length recombinant FLAG-tagged human ATM assessed as decrease in p53 S15 phosphorylation using full length myc-tagged p53 as substrate incubated for 30 mins in presence of ATP by ELISA
Outline: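 ADP-Glo luminescence read-out. ATM reaction: 0.75 nM enzyme, 25 nM myc-p53, 10 μM ATP, 30 min at 20 °C, p53 S15 phosphorylation by ELISA. Ki values are means of at least two experiments.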

[5] = Kinetic solubility of the compound in pH 7.4 PBS buffer incubated for 2 hrs using orbital shaker by LC-UV mass spectrometry; type: physicochemical; conditions: read-out: Kinetic_solubility
Outline: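 Shaken on an orbital shaker for 2 h at room temperature, then filtered. Filtrate analysed by LC-UV with MS confirmation, calibrated against 200 μM and 10 μM DMSO dilutions.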

[6] = Effective efflux ratio of apparent permeability across basolateral to apical over apical to basolateral side in MDCK-MDR1 cells assessed as efflux ratio after 1 hr by LC-MS/MS analysis; type: ADME, cell-based, Canis lupus familiaris; conditions: dog, mdck-mdr1, 1 h
Outline: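 MDCKII MDR1 and wild-type cells seeded at 2 × 10⁵ cells/well in Transwells, cultured 3 days. Test compounds 10 μM in HBSS with 25 mM HEPES pH 7.4, dosed apical or basolateral in duplicate, 1 h at 37 °C. Lucifer yellow monolayer check, wells above 100 nm/s rejected. LC–MS/MS read-out. ER = Papp B>A/A>B. EER = MDR1 ER over wild-type ER.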

[7] = Apparent permeability across apical to basolateral side in MDCK-MDR1 cells after 1 hr by LC-MS/MS analysis; type: ADME, cell-based, Canis lupus familiaris; conditions: dog
Outline: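 MDCKII-MDR1 and wild-type cells seeded at 2 × 10⁵ cells/well on Transwells and cultured 3 days. Test compound at 10 μM in HBSS with 25 mM HEPES, pH 7.4, added apical or basolateral in duplicate. Lucifer yellow used as integrity check; wells above 100 nm/s rejected. Sampled after 1 h at 37 °C and quantified by LC–MS/MS. Papp taken from the apical-to-basal direction.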

[8] = Intrinsic clearance in C57Bl/6 mouse pooled liver microsomes at 1 uM measured up to 40 mins in presence of NADPH by LC-MS/MS analysis; type: ADME, Microsome; conditions: read-out: CLH
Outline: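 Reaction started with 1 mM NADPH. Sampled at 0, 5, 10, 20 and 40 min, quenched in acetonitrile with internal standard, and analysed by LC–MS/MS.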

[9] = target: DNA-dependent protein kinase catalytic subunit (Homo sapiens, UniProt P78527); assay: Inhibition of DNA-PK isolated from human HeLa nuclear extract using full length His-tagged p53 as substrate measured after 75 mins in presence of ATP by HTRF assay; type: subcellular, Nucleus
Outline: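 Buffer was 50 mM HEPES pH 7.5, 5 mM MgCl₂, 0.01% Brij35, 1 mM DTT and 1 μg/mL sheared calf thymus DNA; reaction ran 75 min at 20 °C. Stopped with d2-anti-6HIS and cryptate anti-phospho-p53 antibodies in KF/EDTA buffer. Read at 665/620 nm after 7 h.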

[10] = target: Serine/threonine-protein kinase ATR (Homo sapiens, UniProt Q13535); assay: Inhibition of ATR in human HT-29 cells assessed as reduction in CHK1 phosphorylation incubated for 4 hrs; type: cell-based
Outline: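 HT29 cells seeded at 25k/well overnight, then treated with compound titrations (0.3% DMSO) plus 10 μM gemcitabine for 4 h. Cells fixed in paraformaldehyde, permeabilized with Triton-X, and stained for phospho-Chk1 and total Chk1 using LI-COR IRDye detection. Ratio normalized to DMSO and 30 μM AZ-20 controls. IC50 is the mean of at least two experiments.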

[11] = target: T2, Phosphatidylinositol 3-kinase catalytic subunit type 3; assay: Binding affinity to VPS34 (unknown origin)
Homo sapiens [12] = species: Homo sapiens; assay: Selectivity ratio of Ki for DNA-PK isolated from human HeLa nuclear extract using full length His-tagged p53 as substrate measured after 75 mins in presence of ATP by HTRF assay to Ki for full length recombinant FLAG-tagged human ATM assessed as decrease in p53 S15 phosphorylation using full length myc-tagged p53 as substrate incubated for 30 mins in presence of ATP by ELISA
Outline: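 HTRF detection of p53 S15 phosphorylation. ATM reaction: 0.75 nM enzyme, 25 nM myc-p53, 10 μM ATP, 30 min at 20 °C, anti-myc capture ELISA. Ki values are means of at least two experiments.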

[13] = Clearance in C57Bl/6 mouse at 2 mg/kg, iv administered as single dose; type: ADME, organism-based; conditions: in vivo
Outline: (§1)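 Male C57BL/6 mice given a slow tail-vein bolus of a 0.4 mg/mL solution in 10:40:50 DMSO/PEG/H₂O, at 2 mg/kg (5 mL/kg) or 0.8 mg/kg (2 mL/kg). Plasma and brain sampled over 8 h, n = 3 per time point, and measured by LC–MS/MS. Noncompartmental analysis on mean concentrations with linear-trapezoidal AUC. Kp is the brain/plasma AUC ratio of total concentrations; Kpuu uses free concentrations, corrected by equilibrium-dialysis plasma and brain binding.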

[14] = Volume of distribution at steady state in C57Bl/6 mouse at 2 mg/kg, iv administered as single dose; type: ADME, organism-based; conditions: in vivo, read-out: Vdss; outline: as §1
[15] = Half life in C57Bl/6 mouse at 2 mg/kg, iv administered as single dose; type: ADME, organism-based; conditions: in vivo; outline: as §1
[16] = Brain to plasma permeability coefficient, Kp in C57Bl/6 mouse at 2 mg/kg, iv administered as single dose; type: ADME, organism-based; conditions: brain and plasma; outline: as §1
[17] = Unbound brain-to-plasma concentration ratio in C57Bl/6 mouse at 2 mg/kg, iv administered as single dose; type: ADME, organism-based; conditions: brain and plasma, read-out: K(p,uu,brain); outline: as §1
[18] = Bioavailability in C57Bl/6 mouse at 10 mg/kg, po or 2 mg/kg, iv; conditions: in vivo
[19] = Clearance in C57Bl/6 mouse at 0.8 mg/kg, iv administered as single dose; type: ADME, organism-based; conditions: in vivo; outline: as §1
[20] = Volume of distribution at steady state in C57Bl/6 mouse at 0.8 mg/kg, iv administered as single dose; type: ADME, organism-based; conditions: in vivo, read-out: Vdss; outline: as §1
[21] = Half life in C57Bl/6 mouse at 0.8 mg/kg, iv administered as single dose; type: ADME, organism-based; conditions: in vivo; outline: as §1
[22] = Brain to plasma permeability coefficient, Kp in C57Bl/6 mouse at 0.8 mg/kg, iv administered as single dose; type: ADME, organism-based; conditions: brain and plasma; outline: as §1
[23] = Unbound brain-to-plasma concentration ratio in C57Bl/6 mouse at 0.8 mg/kg, iv administered as single dose; type: ADME, organism-based; conditions: brain and plasma, read-out: K(p,uu,brain); outline: as §1
[24] = Bioavailability in C57Bl/6 mouse at 10 mg/kg, po or 0.8 mg/kg, iv; type: ADME, organism-based; conditions: in vivo
Outline: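 An IV reference dose of 0.8 mg/kg was given. Plasma measured by LC–MS/MS, n = 3 per time point. %F calculated as dose-normalized PO AUCinf divided by dose-normalized IV AUCinf.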

[25] = target: Serine/threonine-protein kinase mTOR (Homo sapiens, UniProt P42345); assay: Binding affinity to mTOR (unknown origin)

| SMILES | pKi [1] | pIC50 [2] | pKi [3] | Ratio Ki (Homo sapiens [4]) | solubility kinetic at 2 h [5] [µg/mL] | Ratio [6] | Papp A→B at 1 h [7] [×10⁻⁶ cm/s] | CLint scaled at 1 µM [8] [mL/min/kg] | pKi [9] | pIC50 [10] | Ratio Ki (Homo sapiens [12]) | clearance [13] [mL/min/kg] | Vd [14] [L/kg] | half-life [15] [h] | Kp [16] | Kp uu [17] | also measured |
| --- | --- | --- | --- | --- | --- | --- | --- | --- | --- | --- | --- | --- | --- | --- | --- | --- | --- |
| O=c1cc(N2CCOCC2)cc(N2CCCCC[C@@H]2Cc2ccccc2)[nH]1 | 9.00 | 6.64 | 7.30 | 50 | > 58 | 4.3 | 55.6 | 69 | 6.74 | < 4.52 | 180 | 35 | 3.4 | 1.6 | 0.41 | 0.18 | pKd [11]: 4.96; bioavailability [18]: 68% |
| C[C@@H]1CCN(c2nc(N3CCOCC3)cc(=O)[nH]2)[C@H]1Cc1ccccc1 | 9.40 | 7.05 | 8.22 | 15 | 33 (≈ 93.1 µM) |  |  |  | 6.96 | 5.26 | 275 |  |  |  |  |  | clearance [19]: 115 mL/min/kg; Vd [20]: 11 L/kg; half-life [21]: 0.75 h; Kp [22]: 1; Kp uu [23]: 0.47; bioavailability [24]: 78% |
| O=c1cc(N2CCOCC2)cc(N2C[C@H]3C[C@H]3[C@@H]2Cc2ccccc2)[nH]1 | 8.70 |  | 7.01 | 49 | 59 (≈ 168 µM) | 6.7 | 65.7 | < 75 | 6.80 | < 4.52 | 80 | 33.3 | 4.7 | 2.4 | 0.23 | 0.12 | pKd [25]: 5.34 |
